Experiments:
Cytochrome P450 3A4 = Cytochrome P450 3A4 (Homo sapiens, UniProt P08684); assay: Drug metabolism assessed as recombinant CYP3A4 (unknown origin)-mediated compound formation treated with amiodarone at 1 uM after 5 to 45 mins by LC-MS/MS analysis; format: ADME; details: recombinant enzyme
In short: (§1)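 Preincubated, then started with NADPH-regenerating system (1 mM NADPH final). Aliquots taken at 0, 5, 10, 20, 30, 45 min and quenched in acetonitrile with internal standard. No-NADPH controls included. Products measured by LC-MS/MS.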

[1] = Retention time in potassium phosphate buffer treated with amiodarone hydrochloride at 30 uM by HPLC analysis; format: physicochemical
Cytochrome P450 2J2 [2] = target: T1, Cytochrome P450 2J2 (Homo sapiens, UniProt P51589); assay: Drug metabolism assessed as recombinant CYP2J2 (unknown origin)-mediated compound formation treated with amiodarone at 1 uM after 5 to 45 mins by LC-MS/MS analysis; format: ADME; details: recombinant enzyme; in short: as §1
T1 sequence (P51589 whole entry): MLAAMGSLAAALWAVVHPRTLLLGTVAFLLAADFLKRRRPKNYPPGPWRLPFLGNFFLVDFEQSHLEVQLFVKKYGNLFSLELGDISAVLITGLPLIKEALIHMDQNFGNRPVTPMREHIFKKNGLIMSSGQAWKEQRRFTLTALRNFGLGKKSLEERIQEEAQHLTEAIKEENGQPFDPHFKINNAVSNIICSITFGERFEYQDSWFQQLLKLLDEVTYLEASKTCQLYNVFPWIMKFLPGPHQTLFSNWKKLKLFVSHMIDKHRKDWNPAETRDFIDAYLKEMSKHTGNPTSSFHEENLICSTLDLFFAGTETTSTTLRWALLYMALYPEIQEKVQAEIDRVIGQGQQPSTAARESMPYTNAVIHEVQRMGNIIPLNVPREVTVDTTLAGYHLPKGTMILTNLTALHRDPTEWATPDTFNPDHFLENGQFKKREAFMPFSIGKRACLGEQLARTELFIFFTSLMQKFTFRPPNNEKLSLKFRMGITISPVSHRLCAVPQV

Cytochrome P450 2J2 [3] = target: T1, Cytochrome P450 2J2; assay: Drug metabolism in human liver microsomes assessed as CYP2J2-mediated compound formation treated with amiodarone at 1 uM after 5 to 45 mins by LC-MS/MS analysis; format: ADME
CYP2J2 [4] = target: T2, CYP2J2 (Homo sapiens, UniProt P51589); assay: in vitro; details: recombinant enzyme
T2 sequence (P51589 whole entry): T1 sequence (P51589 whole entry)

CYP2C8 [5] = target: T3, CYP2C8 (Homo sapiens, UniProt P10632); assay: in vitro; details: human liver microsomes, probe paclitaxel (metabolite formation)
T3 sequence (P10632 whole entry): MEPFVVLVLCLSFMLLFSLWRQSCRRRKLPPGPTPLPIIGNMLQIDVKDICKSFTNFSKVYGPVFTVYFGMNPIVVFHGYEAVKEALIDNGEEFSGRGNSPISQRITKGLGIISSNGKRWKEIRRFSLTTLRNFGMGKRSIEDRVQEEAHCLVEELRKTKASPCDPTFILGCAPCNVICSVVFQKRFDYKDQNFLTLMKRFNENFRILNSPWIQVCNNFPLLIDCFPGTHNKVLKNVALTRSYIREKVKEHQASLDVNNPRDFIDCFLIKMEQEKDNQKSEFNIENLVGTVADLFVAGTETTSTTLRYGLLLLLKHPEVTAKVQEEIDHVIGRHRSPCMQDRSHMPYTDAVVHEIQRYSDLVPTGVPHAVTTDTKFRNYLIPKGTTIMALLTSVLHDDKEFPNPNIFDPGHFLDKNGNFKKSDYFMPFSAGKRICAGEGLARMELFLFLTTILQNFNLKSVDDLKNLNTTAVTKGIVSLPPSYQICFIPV

CYP2J2 [6] = target: T2, CYP2J2; assay: in vitro
Cytochrome P450 2C8 = target: T4, Cytochrome P450 2C8 (Homo sapiens, UniProt P10632)
T4 sequence (P10632 whole entry): T3 sequence (P10632 whole entry)

Cytochrome P450 2J2 [7] = target: T1, Cytochrome P450 2J2; assay: Drug metabolism in human liver microsomes assessed as CYP2J2-mediated astemizole O-demethylation measured per pmol protein at 0.3 uM after 5 mins by LC-MS/MS analysis; format: ADME
CYP3A4 = CYP3A4 (Homo sapiens, UniProt P08684); assay: Inhibition of CYP3A4-mediated midazolam metabolite formation in human liver microsomes at 0.3 uM after 8 mins by LC-MS/MS analysis relative to control; format: ADME; details: probe midazolam (metabolite formation)
Sequence of CYP3A4 (P08684 whole entry): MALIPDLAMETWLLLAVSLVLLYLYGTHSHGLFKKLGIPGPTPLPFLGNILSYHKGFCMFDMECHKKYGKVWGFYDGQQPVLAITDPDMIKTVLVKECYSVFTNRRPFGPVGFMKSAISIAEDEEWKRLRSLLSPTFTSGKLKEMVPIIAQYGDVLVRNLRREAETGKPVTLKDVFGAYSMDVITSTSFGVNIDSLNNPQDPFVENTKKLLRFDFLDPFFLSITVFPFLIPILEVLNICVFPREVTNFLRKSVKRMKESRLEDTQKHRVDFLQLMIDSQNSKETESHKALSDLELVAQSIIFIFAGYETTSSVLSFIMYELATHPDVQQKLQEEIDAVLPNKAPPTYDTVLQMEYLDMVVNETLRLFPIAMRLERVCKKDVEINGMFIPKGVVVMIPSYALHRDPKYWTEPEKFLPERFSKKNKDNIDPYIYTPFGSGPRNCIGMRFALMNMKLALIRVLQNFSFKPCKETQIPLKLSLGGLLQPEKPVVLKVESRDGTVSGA
In short: (§2)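 Pooled HLM with probe cocktail: phenacetin 10 µM, paclitaxel 5 µM, diclofenac 5 µM, S-mephenytoin 40 µM, dextromethorphan 5 µM, midazolam 2 µM. […] Preincubated 15 min, then started with NADPH-regenerating system (1 mM NADPH). Reaction run 8 min, quenched in acetonitrile with internal standard. Metabolites measured by LC-MS/MS; % inhibition given as mean ± S.D.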

CYP2C19 = CYP2C19 (Homo sapiens, UniProt P33261); assay: Inhibition of CYP2C19-mediated S-mephenytoin metabolite formation in human liver microsomes at 0.3 uM after 8 mins by LC-MS/MS analysis relative to control; format: ADME; details: probe S-mephenytoin (metabolite formation); in short: as §2
Sequence of CYP2C19 (P33261 whole entry): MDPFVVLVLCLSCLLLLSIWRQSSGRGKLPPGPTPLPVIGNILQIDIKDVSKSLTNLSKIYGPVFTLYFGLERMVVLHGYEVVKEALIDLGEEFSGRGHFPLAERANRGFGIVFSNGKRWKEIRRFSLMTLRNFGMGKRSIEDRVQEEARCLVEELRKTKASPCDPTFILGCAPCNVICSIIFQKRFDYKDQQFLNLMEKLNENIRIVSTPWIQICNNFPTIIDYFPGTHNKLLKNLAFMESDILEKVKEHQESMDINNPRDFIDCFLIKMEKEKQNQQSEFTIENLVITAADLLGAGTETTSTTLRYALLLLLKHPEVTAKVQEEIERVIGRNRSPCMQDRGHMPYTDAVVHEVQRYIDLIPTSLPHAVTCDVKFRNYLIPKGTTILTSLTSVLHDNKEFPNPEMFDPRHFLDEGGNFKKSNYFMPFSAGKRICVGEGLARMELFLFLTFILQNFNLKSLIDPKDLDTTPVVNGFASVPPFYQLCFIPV

CYP2C8 [8] = target: T3, CYP2C8; assay: Inhibition of CYP2C8-mediated paclitaxel metabolite formation in human liver microsomes at 0.3 uM after 8 mins by LC-MS/MS analysis relative to control; format: ADME; details: probe paclitaxel (metabolite formation); in short: as §2
Cytochrome P450 2D6 = Cytochrome P450 2D6 (Homo sapiens, UniProt P10635)
Sequence of Cytochrome P450 2D6 (P10635 whole entry): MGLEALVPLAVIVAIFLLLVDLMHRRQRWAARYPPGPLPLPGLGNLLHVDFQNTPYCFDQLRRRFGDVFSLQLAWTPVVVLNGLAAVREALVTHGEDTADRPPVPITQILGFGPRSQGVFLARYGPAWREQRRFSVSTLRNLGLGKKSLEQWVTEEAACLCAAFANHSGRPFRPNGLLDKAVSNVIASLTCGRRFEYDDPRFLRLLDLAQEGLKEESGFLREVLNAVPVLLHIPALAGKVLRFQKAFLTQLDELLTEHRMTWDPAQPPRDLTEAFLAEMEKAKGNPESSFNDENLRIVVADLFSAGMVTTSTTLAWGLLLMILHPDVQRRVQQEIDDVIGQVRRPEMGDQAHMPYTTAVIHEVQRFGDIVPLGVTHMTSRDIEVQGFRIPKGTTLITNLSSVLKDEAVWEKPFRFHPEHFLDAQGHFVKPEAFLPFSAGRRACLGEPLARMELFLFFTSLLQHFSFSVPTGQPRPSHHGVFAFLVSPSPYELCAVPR

Cytochrome P450 2C19 = Cytochrome P450 2C19 (Homo sapiens, UniProt P33261)
Sequence of Cytochrome P450 2C19 (P33261 whole entry): as the sequence (P33261 whole entry) above

Cytochrome P450 2C9 = Cytochrome P450 2C9 (Homo sapiens, UniProt P11712)
Sequence of Cytochrome P450 2C9 (P11712 whole entry): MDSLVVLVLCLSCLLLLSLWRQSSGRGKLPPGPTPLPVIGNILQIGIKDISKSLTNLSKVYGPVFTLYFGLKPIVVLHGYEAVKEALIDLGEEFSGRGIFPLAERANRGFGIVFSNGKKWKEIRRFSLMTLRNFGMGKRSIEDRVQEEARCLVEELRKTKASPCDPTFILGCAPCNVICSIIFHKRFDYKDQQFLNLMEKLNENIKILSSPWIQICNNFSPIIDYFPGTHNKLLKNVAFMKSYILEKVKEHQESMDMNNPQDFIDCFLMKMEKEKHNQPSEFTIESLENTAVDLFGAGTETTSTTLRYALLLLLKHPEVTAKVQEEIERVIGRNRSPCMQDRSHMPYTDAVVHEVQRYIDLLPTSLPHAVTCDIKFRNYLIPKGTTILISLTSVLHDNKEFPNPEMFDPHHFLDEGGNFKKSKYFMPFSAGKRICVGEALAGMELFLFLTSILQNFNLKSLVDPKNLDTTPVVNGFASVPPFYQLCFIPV

Cytochrome P450 1A2 = target: T5, Cytochrome P450 1A2 (Homo sapiens, UniProt P05177)
T5 sequence (P05177 whole entry): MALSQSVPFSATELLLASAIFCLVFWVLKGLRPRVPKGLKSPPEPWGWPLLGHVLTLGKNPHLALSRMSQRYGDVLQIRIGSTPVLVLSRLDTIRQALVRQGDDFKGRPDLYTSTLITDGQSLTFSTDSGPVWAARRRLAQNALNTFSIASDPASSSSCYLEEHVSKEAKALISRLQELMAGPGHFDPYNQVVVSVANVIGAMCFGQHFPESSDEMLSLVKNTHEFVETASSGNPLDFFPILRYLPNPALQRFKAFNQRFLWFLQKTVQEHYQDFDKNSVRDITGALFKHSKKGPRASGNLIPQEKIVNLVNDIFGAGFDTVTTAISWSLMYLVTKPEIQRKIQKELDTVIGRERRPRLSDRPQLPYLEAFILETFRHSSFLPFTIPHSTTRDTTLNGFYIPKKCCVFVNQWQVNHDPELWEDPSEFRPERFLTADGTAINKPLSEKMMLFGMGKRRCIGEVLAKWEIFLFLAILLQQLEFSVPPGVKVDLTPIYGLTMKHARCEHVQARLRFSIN

CYP2C9 = CYP2C9 (Homo sapiens, UniProt P11712); assay: Inhibition of CYP2C9-mediated diclofenac metabolite formation in human liver microsomes at 0.3 uM after 8 mins by LC-MS/MS analysis relative to control; format: ADME; details: probe diclofenac (metabolite formation); in short: as §2
Sequence of CYP2C9 (P11712 whole entry): as the sequence (P11712 whole entry) above

CYP1A2 = target: T6, CYP1A2 (Homo sapiens, UniProt P05177); assay: Inhibition of CYP1A2-mediated phenacetin metabolite formation in human liver microsomes at 0.3 uM after 8 mins by LC-MS/MS analysis relative to control; format: ADME; details: probe phenacetin (metabolite formation); in short: as §2
T6 sequence (P05177 whole entry): T5 sequence (P05177 whole entry)

CYP2D6 = CYP2D6 (Homo sapiens, UniProt P10635); assay: Inhibition of CYP2D6-mediated dextromethorphan metabolite formation in human liver microsomes at 0.3 uM after 8 mins by LC-MS/MS analysis relative to control; format: ADME; details: probe dextromethorphan (metabolite formation); in short: as §2
Sequence of CYP2D6 (P10635 whole entry): as the sequence (P10635 whole entry) above

Sequence of Cytochrome P450 3A4 (P08684 whole entry): as the sequence (P08684 whole entry) above

With CCN(CC)CCOc1c(I)cc(C(=O)c2c(CCC(C)O)oc3ccccc23)cc1I (stereo not given) the Drug metabolism (Cytochrome P450 3A4) was “metabolite_detected”, the Retention_time [1] was 13.2 min and the Drug metabolism (Cytochrome P450 2J2 [2]) was “metabolite_detected”. For the same compound, the Drug metabolism (Cytochrome P450 2J2 [3]) was “metabolite_detected”.
CCCCc1oc2ccccc2c1C(=O)c1cc(I)c(OCCN(CC)CC)c(I)c1 [AMIODARONE] showed an activity at 5 min, 30 µM (CYP2J2 [4]) of 18.7%, an inhibition at 8 min, 5 µM (CYP2C8 [5]) of 32.7% and an activity at 5 min, 30 µM (CYP2J2 [6]; recombinant enzyme) of 39%.
In the case of COc1ccc(CCN2CCC(Nc3nc4ccccc4n3Cc3ccc(F)cc3)CC2)cc1 [ASTEMIZOLE], the IC50 (Cytochrome P450 2C8) is reported as > 30 µM, the Drug metabolism (Cytochrome P450 2J2 [7]) is reported as 32 pmol/min and the inhibition at 8 min, 0.3 µM (CYP3A4) is reported as 20.3%. The inhibition at 8 min, 0.3 µM (CYP2C19) was 6%, the inhibition at 8 min, 0.3 µM (CYP2C8 [8]) was 1.1% and the IC50 (Cytochrome P450 2D6) was > 30 µM. The IC50 (Cytochrome P450 2C19) was 13.7 µM, the IC50 (Cytochrome P450 2C9) was > 30 µM and the activity at 5 min, 30 µM (CYP2J2 [6]; recombinant CYP2J2, probe terfenadine (hydroxylation)) was 8.3%. The IC50 (Cytochrome P450 1A2) was > 30 µM, the inhibition at 8 min, 0.3 µM (CYP2C9) was -2.7% and the inhibition at 8 min, 0.3 µM (CYP1A2) was -0.6%. The inhibition at 8 min, 0.3 µM (CYP2D6) was 8.5%.
